# Screening results from PubChem.
# PAFAH1B2 inh = PAFAH1B2 (human) inhibition; recombinant PAFAH1B2, FP-rhodamine activity probe, fluorescence polarization; inhibition, % at 3.39 µM; 340,000 tested, 1.2% active;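 active = inhibition above the mean of all tested compounds plus 3 SD, cut at about 24% in these data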
# PREPL inh = human PREPL enzyme inhibition; 320,000 tested, 0.68% active; Q4J6C6; inhibition, % at 5.96 µM; recombinant PREPL, fluorescence polarization activity-based probe; in the data active = inhibition above about 43%
# PAFAH1B3 FP inh = inhibitors of human PAFAH1B3. Q15102. 340,000 tested, 0.28% active. inhibition, % at 3.39 µM. recombinant PAFAH1B3, FP-rhodamine probe, fluorescence polarization;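 active = inhibition above the screen-wide average of all tested compounds plus 3 SD, cut at about 25% in these data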
# Apaf1 inhib = human Apaf-1 inhibition; O14727; AID 489030; 330,000 tested, 0.71% active; reconstituted apoptosome caspase-3 activity, DEVD-Rh110 fluorescence; inhibition, % at 20 µM; active = inhibition of at least 40% at 20 µM
#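 Material: biochemical Apaf-1 apoptosome reconstitution. Medium: Hepes buffer, pH 7.5. Also added: cytochrome c activation, bis-DEVD rhodamine 110 substrate. Timing: 30 min compound preincubation, 50 min activation, room temperature. Measured by: rhodamine 110 fluorescence at Ex 480/Em 540 nm.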
# PAFAH2 FP inh = PAFAH2 (human) inhibition. recombinant PAFAH2, FP-rhodamine activity probe, fluorescence polarization. inhibition, % at 3.39 µM. 340,000 tested, 0.99% active;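 active = inhibition above the mean over all tested compounds plus 3 SD, cut at about 30% in these data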;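 also: inhibitors block probe labeling of enzyme so polarization drops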
# pPAFAH inh = inhibitors of human plasma PAF acetylhydrolase (pPAFAH); Q13093; recombinant pPAFAH, FP-rhodamine probe fluorescence polarization; inhibition, % at 3.39 µM; 330,000 tested, 1.5% active; AID 463082;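 active = inhibition above the mean inhibition across the screen plus 3 SD, cut at about 25% in these data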;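 also: inhibitors block binding of the rhodamine activity-based probe so polarization drops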
# Target sequence (Q13093 whole entry, looked up): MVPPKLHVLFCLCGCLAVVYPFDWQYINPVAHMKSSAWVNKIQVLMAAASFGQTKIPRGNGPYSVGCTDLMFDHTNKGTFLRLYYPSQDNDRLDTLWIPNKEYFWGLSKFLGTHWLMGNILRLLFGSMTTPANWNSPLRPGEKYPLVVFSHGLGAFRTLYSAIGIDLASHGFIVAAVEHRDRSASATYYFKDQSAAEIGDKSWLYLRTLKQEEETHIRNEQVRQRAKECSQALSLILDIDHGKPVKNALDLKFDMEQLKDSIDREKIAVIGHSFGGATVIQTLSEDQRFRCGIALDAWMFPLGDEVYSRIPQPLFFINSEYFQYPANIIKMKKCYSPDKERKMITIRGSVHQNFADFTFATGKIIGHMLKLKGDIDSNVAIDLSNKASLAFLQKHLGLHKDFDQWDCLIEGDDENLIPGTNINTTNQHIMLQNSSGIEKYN
# pPAFAH confirm = pPAFAH (human) inhibition, confirmed; shares compounds with pPAFAH inh; recombinant pPAFAH, FP-Rh probe fluorescence polarization; inhibition, % at 3.39 µM; 2,300 tested, 72% active; AID 463230;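 active = mean inhibition of the triplicate above the hit cutoff set for the earlier primary screen, cut at about 25% in these data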
# Hits are given with their value; – = inactive; · = no result given; ! = repeats disagree. Shown are actives, neighbours in structure and some others; about 3.5% of the full set was active somewhere.
SMILES,PAFAH1B2 inh,PREPL inh,PAFAH1B3 FP inh,Apaf1 inhib,PAFAH2 FP inh,pPAFAH inh,pPAFAH confirm
Cc1ccc(CNC2=NCCCCC2)n1C,–,–,–,–,–,53.3,–
O=C(NN=C1CCN(Cc2ccccc2)CC1)c1cc2ccccc2cc1O,–,–,–,–,–,47.2,–
Cc1cc([N+](=O)[O-])ccc1Nc1nc2ccccc2n2cnnc12,–,–,–,–,–,37.1,–
COc1ccccc1NC(=O)COC(=O)c1ccc([N+](=O)[O-])s1,–,–,26,–,38,37,–
CCOC(=O)Cn1c(=O)oc2cc(S(=O)(=O)Nc3ccc(N(CC)CC)cc3C)ccc21,–,–,–,–,–,55,53
CCc1ccc(OCC(=O)N2CC(C(N)=O)Oc3ccccc32)cc1 (centres undefined),–,–,–,–,–,–,·
CCC1=NN2C(=N)/C(=C\c3ccc(SCc4ccco4)o3)C(=O)N=C2S1,–,–,–,–,–,–,·
Cc1cc(/C=C2/SC(=S)N(c3cccc(C(F)(F)F)c3)C2=O)c(C)n1-c1cccnc1,–,–,–,–,–,44.0,42.2
O=C(O)c1ccc([N+](=O)[O-])c2c1C(=O)c1ccccc1C2=O,–,–,–,–,–,–,·
NNC(=O)c1ccc(CN2CCCCC2)o1,–,–,–,–,–,–,·
CCOc1ccc(NS(=O)(=O)c2ccc3[nH]c(=O)[nH]c3c2)cc1,–,–,–,–,–,–,·
O=C1c2ccc(-c3ccc(F)cc3OCc3ccccc3)cc2S(=O)(=O)c2cccc(C(=O)N3CCCC3)c21,–,–,–,–,–,46,45
O=C(COC(=O)c1cc[n+]([O-])cc1)Nc1c(Cl)cccc1C(F)(F)F,–,–,–,–,–,–,·
O=C(COC(=O)CSc1ccc([N+](=O)[O-])cc1)NCCc1ccccc1,–,–,–,–,–,–,·
Nc1ccc2c(c1)C/C(=C/c1ccco1)C2=O,–,–,–,–,–,84,–
O=C(O)c1cc(-c2ccco2)nc2ccc(Br)cc12,–,–,–,–,45.0!,63.2!,–
Cc1cc(C)c(S(=O)(=O)Nc2cc(SCC(=O)O)c(O)c3ccccc23)cc1C,·,–,·,·,·,–,·
COCCCn1c(C)nnc1SCC(=O)Nc1cccc(C)c1,–,·,–,–,–,·,·
O=C(NCCc1ccccc1)c1ccccc1Cl,–,–,–,–,–,–,·
COc1cccc(/C=N/NC(=O)c2cc(-c3ccccn3)nc3ccccc23)c1O,–,–,–,–,–,–,·
COc1ccc2nc(NN=C(C)c3ccccn3)cc(C)c2c1,–,·,–,·,–,·,·
CC1(C)CC(=O)C2=C(C1)c1c(ccc3ccccc13)NC2c1cc([N+](=O)[O-])cc([N+](=O)[O-])c1O (centres undefined),29,–,–,–,35,41,79
OCC1(Cc2ccc(F)cc2)CCCN(CCc2ccccc2)C1 (centres undefined),–,–,–,–,–,–,·
COc1cc(-c2nc(-c3cccnc3)no2)cc(OC)c1OC,–,–,–,–,–,40,–
O=C(N/N=C/C1CC=CCC1)c1cc2ccccc2cc1O (centres undefined),–,–,–,–,–,44,–
SMILES,PAFAH1B2 inh,PREPL inh,PAFAH1B3 FP inh,Apaf1 inhib,PAFAH2 FP inh,pPAFAH inh,pPAFAH confirm
CCCCCc1cc(=O)oc2c(C(CCN3CCCCC3)c3ccc(OC)cc3)c(OC)cc(OC)c12 (centres undefined),–,–,–,–,–,–,·
O=C(CN1C(=O)CCS(=O)(=O)c2ccccc21)Nc1ccccc1F,–,–,–,–,–,–,·
C=CCOC(=O)C1=C[C@H](c2cn(C(C)=O)c3ccccc23)C[C@H](OCc2ccc(CO)cc2)O1,–,–,–,–,–,–,·
COC(=O)CCN(c1ccccc1)S(=O)(=O)c1cc(-c2cc(C)no2)ccc1OC,–,–,–,–,–,–,·
C/C(=N\OCc1nc2ccccc2c(=O)n1/N=C/c1cc(C)cc([N+](=O)[O-])c1O)c1ccccc1,–,–,–,–,–,45.6,–
CC1(c2nnc(Cc3ccccc3)o2)CC(c2cccnc2)=NO1 (centres undefined),–,–,–,–,–,–,·
CC1CN(S(=O)(=O)c2cccs2)CC(C)O1 (centres undefined),–,–,–,–,–,–,·
Cc1cc2nc3c(=O)[nH]c(=S)[nH]c3nc2cc1NC(=O)C(F)(F)F,–,–,–,–,–,79,–
O=C1NC(=S)S/C1=C\c1ccc(SCc2ccccc2)o1,70.9,–,–,·,–,40.1,58.1
Cc1cc(Br)c(S(=O)(=O)NCc2cccnc2)cc1C,–,–,–,–,–,49,–
O=C(NN1C(=O)/C(=C/C=C/c2ccco2)SC1=S)c1ccncc1,·,–,·,–,·,72,–
COc1cc(/C=C2\CC/C(=C\c3cc(OC)c(O)c(OC)c3)C2=O)cc(OC)c1O,–,–,–,–,–,41.7,39.5
Cc1cc(=O)n2[nH]c(-c3ccsc3-n3c(C)ccc3C)cc2n1,–,–,–,–,39.7,42.2,–
COc1cc(OC)c(C2CC(=O)N3CN(C)CSC3=C2C#N)cc1OC (centres undefined),–,–,–,–,–,–,·
O=C(Nc1ccccc1Cl)c1c(F)c(F)c(F)c(F)c1F,–,–,–,–,–,–,·
C[C@]12c3[nH]c4ccc(Cl)cc4c3CCN1C(=O)[C@@H](CC(=O)NCc1ccco1)C[C@@H]2C(=O)N1CCOCC1,–,·,–,–,–,–,·
COc1ccc(S(=O)(=O)Nc2cccc3ccc(O)cc23)cc1,–,–,–,–,–,–,·
O=C1c2nc3cc(-c4ccco4)[nH]n3c(=O)c2CN1Cc1ccccc1,·,–,·,–,·,35.4,–
COc1ccc(-c2[nH]ncc2N=Nc2ccccc2)cc1,–,–,–,–,–,49,–
CN(C)C1(CN=Cc2cc(Cl)cc([N+](=O)[O-])c2O)CCCCC1,–,–,–,–,34,42,28
O=[N+]([O-])c1cc(-c2ccc(/C=N/c3nc4ccccn4c3-c3ccco3)o2)ccc1Cl,–,–,–,–,–,35,–
Cc1ccc(-c2nn(-c3ccccc3)cc2C2CC(c3cccs3)=NN2C(=O)CCCC(=O)O)cc1 (centres undefined),–,–,–,–,–,39.8,–
O=C(C[C@@H]1C/C=C\CCC(=O)OC[C@@H]2CCCN2C1=O)N[C@@H](CO)Cc1ccccc1,–,–,–,–,–,–,·
Cc1ccc(OC(=O)N2CCOCC2)cc1,–,–,–,–,–,–,·
Cc1nc2cc(-c3ccsc3-n3c(C)ccc3C)[nH]n2c(=O)c1Cl,–,–,–,–,84.2,54.6,47.4
Cn1cccc1/C=N/N1CCN(Cc2cccc3ccccc23)CC1,–,–,–,–,–,46.0,–
NCCCCNCCCN,–,–,–,–,–,62,–
